# Experimental data: ChEMBL document CHEMBL3044850, “Synthesis and biological activities of novel pyrazole oxime derivatives containing a 2-chloro-5-thiazolyl moiety” (2008)
# Activity calls are given as the source filed them. The calls are words filed in the database; no cut-off is given here.
# Tested on: Fusarium graminearum
# Assay: Fungicidal activity against Fusarium graminearum assessed as growth inhibition at 50 ug/ml at 23 degC after 3 days
# Type: functional
# Conditions: not given
# In short: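 Mycelial growth test in agar plates with 50 µg/mL final compound (from 500 µg/mL solution diluted into medium). A 4 mm plug from active mycelium fringe is placed centrally and incubated at 23 °C. Diameter is read after 3 days against a sterile water plus medium blank, in triplicate. Inhibition I = [(C − T)/C] × 100%.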
row,Structure (SMILES),growth inhibition (GI)
1,Cc1ccc(Cl)c(Oc2c(/C=N/OCc3cnc(Cl)s3)c(C(F)(F)F)nn2C)c1,inactive
2,COc1ccc(Oc2c(/C=N/OCc3cnc(Cl)s3)c(C(F)(F)F)nn2C)cc1,inactive

# Same assay, conditions: 72 h, read-out: GI
row,Structure (SMILES),inhibition of growth at 50 µg/mL
1,Cn1nc(C(F)(F)F)c(/C=N/OCc2cnc(Cl)s2)c1Oc1ccccc1Cl,24.6%
2,Cn1nc(C(F)(F)F)c(/C=N/OCc2cnc(Cl)s2)c1Oc1ccc(Cl)cc1Cl,24.3%
3,Cc1ccc(Oc2c(/C=N/OCc3cnc(Cl)s3)c(C(F)(F)F)nn2C)cc1,23.8%
4,Cn1nc(C(F)(F)F)c(/C=N/OCc2cnc(Cl)s2)c1Oc1cccc(Cl)c1,26.7%
5,Cn1nc(C(F)(F)F)c(/C=N/OCc2cnc(Cl)s2)c1Oc1ccc(C(C)(C)C)cc1,12.5%
6,Cn1nc(C(F)(F)F)c(/C=N/OCc2cnc(Cl)s2)c1Oc1ccc(Br)cc1,41.6%
7,Cn1nc(C(F)(F)F)c(/C=N/OCc2cnc(Cl)s2)c1Sc1ccccc1,40.8%

# Tested on: Cucumis sativus
# Assay: Growth regulation of Cucumis sativus (cucumber) seeds assessed as rhizogenesis at 10 ug/ml at 24 degC after 3 days by cucumber cotyledon test
# Type: functional
# Conditions: not given
# In short: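 Cucumber seeds (JINKE No. 4) were germinated in the dark at 24 °C for 3 days, and cotyledons of uniform size were selected. Sample in DMF (10 µg/mL) was sprayed onto filter paper and dried, then the paper was wetted with distilled water. Ten cotyledons were incubated in the dark at 24 °C for 3 days. Rhizogenesis was counted per 10 hypocotyls, in triplicate, with a distilled-water control and Student's t test.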
row,Structure (SMILES),Activity
1,Cn1nc(C(F)(F)F)c(/C=N/OCc2cnc(Cl)s2)c1Oc1ccccc1Cl,53.9%
2,Cn1nc(C(F)(F)F)c(/C=N/OCc2cnc(Cl)s2)c1Oc1ccc(Cl)cc1Cl,72.3%
3,Cc1ccc(Oc2c(/C=N/OCc3cnc(Cl)s3)c(C(F)(F)F)nn2C)cc1,43.6%
4,Cn1nc(C(F)(F)F)c(/C=N/OCc2cnc(Cl)s2)c1Oc1cccc(Cl)c1,14.2%
5,Cn1nc(C(F)(F)F)c(/C=N/OCc2cnc(Cl)s2)c1Oc1ccc(C(C)(C)C)cc1,72.7%
6,Cn1nc(C(F)(F)F)c(/C=N/OCc2cnc(Cl)s2)c1Oc1ccc(Br)cc1,48.5%
7,Cn1nc(C(F)(F)F)c(/C=N/OCc2cnc(Cl)s2)c1Sc1ccccc1,21.8%
8,Cc1ccc(Cl)c(Oc2c(/C=N/OCc3cnc(Cl)s3)c(C(F)(F)F)nn2C)c1,37.9%
9,COc1ccc(Oc2c(/C=N/OCc3cnc(Cl)s3)c(C(F)(F)F)nn2C)cc1,30.8%

# Tested on: Aphis medicaginis
# Assay: Insecticidal activity against Aphis medicaginis in soybean tender shoots assessed as mortality treated for 5 secs measured after 48 hr
# Type: functional
# Conditions: not given
row,Structure (SMILES),LC50
1,Cn1nc(C(F)(F)F)c(/C=N/OCc2cnc(Cl)s2)c1Oc1ccc(Cl)cc1Cl,22.9 µg/mL

# Tested on: Botryosphaeria berengeriana
# Assay: Fungicidal activity against Botryosphaeria berengeriana assessed as growth inhibition at 50 ug/ml at 23 degC after 3 days
# Type: functional
# Conditions: not given
# In short: (§1)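 Test solutions were made at 500 µg/mL and mixed 1:9 with agar medium to give 50 µg/mL plates. A 4 mm plug from the edge of actively growing mycelium was placed at the plate centre and incubated at 23 °C. Colony diameter was measured after 3 days against a sterile water plus medium blank, in triplicate. Inhibition = [(C − T)/C] × 100%.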
row,Structure (SMILES),growth inhibition (GI)
1,Cn1nc(C(F)(F)F)c(/C=N/OCc2cnc(Cl)s2)c1Oc1ccc(Cl)cc1Cl,inactive

# Same assay, conditions: 72 h, read-out: GI
row,Structure (SMILES),inhibition of growth at 50 µg/mL
1,Cn1nc(C(F)(F)F)c(/C=N/OCc2cnc(Cl)s2)c1Oc1ccccc1Cl,23.6%
2,Cc1ccc(Oc2c(/C=N/OCc3cnc(Cl)s3)c(C(F)(F)F)nn2C)cc1,21%
3,Cn1nc(C(F)(F)F)c(/C=N/OCc2cnc(Cl)s2)c1Oc1cccc(Cl)c1,21.7%
4,Cn1nc(C(F)(F)F)c(/C=N/OCc2cnc(Cl)s2)c1Oc1ccc(C(C)(C)C)cc1,22.1%
5,Cn1nc(C(F)(F)F)c(/C=N/OCc2cnc(Cl)s2)c1Oc1ccc(Br)cc1,32.9%
6,Cn1nc(C(F)(F)F)c(/C=N/OCc2cnc(Cl)s2)c1Sc1ccccc1,29.5%
7,Cc1ccc(Cl)c(Oc2c(/C=N/OCc3cnc(Cl)s3)c(C(F)(F)F)nn2C)c1,29.8%
8,COc1ccc(Oc2c(/C=N/OCc3cnc(Cl)s3)c(C(F)(F)F)nn2C)cc1,46.5%

# Tested on: Tetranychus cinnabarinus
# Assay: Insecticidal activity against Tetranychus cinnabarinus (carmine spider mite) in soybean tender shoots assessed as mortality at 0.2 mg/ml treated for 5 secs measured after 48 hr
# Type: functional
# Conditions: not given
# In short: (§2)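 Insects held at 26 °C, 60% relative humidity, 14 h photoperiod. Acetone stock at 0.5 mg/mL is diluted with water containing TW-20. Soybean tender shoots bearing 60 insects are dipped for 5 s, drained, then kept under the same conditions. Mortality is scored after 48 h relative to untreated controls, in triplicate.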
Structure (SMILES),mortality at 200 µg/mL,mortality
Cn1nc(C(F)(F)F)c(/C=N/OCc2cnc(Cl)s2)c1Oc1ccccc1Cl,6.2%,–
Cn1nc(C(F)(F)F)c(/C=N/OCc2cnc(Cl)s2)c1Oc1ccc(Cl)cc1Cl,7.2%,–
Cc1ccc(Oc2c(/C=N/OCc3cnc(Cl)s3)c(C(F)(F)F)nn2C)cc1,3.4%,–
Cn1nc(C(F)(F)F)c(/C=N/OCc2cnc(Cl)s2)c1Oc1cccc(Cl)c1,7.4%,–
Cn1nc(C(F)(F)F)c(/C=N/OCc2cnc(Cl)s2)c1Oc1ccc(C(C)(C)C)cc1,–,inactive
Cn1nc(C(F)(F)F)c(/C=N/OCc2cnc(Cl)s2)c1Oc1ccc(Br)cc1,4.3%,–
Cn1nc(C(F)(F)F)c(/C=N/OCc2cnc(Cl)s2)c1Sc1ccccc1,14.4%,–
Cc1ccc(Cl)c(Oc2c(/C=N/OCc3cnc(Cl)s3)c(C(F)(F)F)nn2C)c1,17.4%,–
COc1ccc(Oc2c(/C=N/OCc3cnc(Cl)s3)c(C(F)(F)F)nn2C)cc1,13.4%,–

# Tested on: Aphis medicaginis
# Assay: Insecticidal activity against Aphis medicaginis in soybean tender shoots assessed as mortality at 0.2 mg/ml treated for 5 secs measured after 48 hr
# Type: functional
# Conditions: not given
# In short: as §2
row,Structure (SMILES),mortality at 200 µg/mL
1,Cn1nc(C(F)(F)F)c(/C=N/OCc2cnc(Cl)s2)c1Oc1ccccc1Cl,46.1%
2,Cn1nc(C(F)(F)F)c(/C=N/OCc2cnc(Cl)s2)c1Oc1ccc(Cl)cc1Cl,86.3%
3,Cc1ccc(Oc2c(/C=N/OCc3cnc(Cl)s3)c(C(F)(F)F)nn2C)cc1,85.4%
4,Cn1nc(C(F)(F)F)c(/C=N/OCc2cnc(Cl)s2)c1Oc1cccc(Cl)c1,61.2%
5,Cn1nc(C(F)(F)F)c(/C=N/OCc2cnc(Cl)s2)c1Oc1ccc(C(C)(C)C)cc1,73.3%
6,Cn1nc(C(F)(F)F)c(/C=N/OCc2cnc(Cl)s2)c1Oc1ccc(Br)cc1,77.4%
7,Cn1nc(C(F)(F)F)c(/C=N/OCc2cnc(Cl)s2)c1Sc1ccccc1,83.4%
8,Cc1ccc(Cl)c(Oc2c(/C=N/OCc3cnc(Cl)s3)c(C(F)(F)F)nn2C)c1,69.2%
9,COc1ccc(Oc2c(/C=N/OCc3cnc(Cl)s3)c(C(F)(F)F)nn2C)cc1,83.4%

# Tested on: Aphis medicaginis
# Assay: Insecticidal activity against Aphis medicaginis in soybean tender shoots assessed as mortality at 0.5 mg/ml treated for 5 secs measured after 48 hr
# Type: functional
# Conditions: not given
# In short: as §2
row,Structure (SMILES),mortality at 500 µg/mL
1,Cn1nc(C(F)(F)F)c(/C=N/OCc2cnc(Cl)s2)c1Oc1ccccc1Cl,59.3%
2,Cn1nc(C(F)(F)F)c(/C=N/OCc2cnc(Cl)s2)c1Oc1ccc(Cl)cc1Cl,97.4%
3,Cc1ccc(Oc2c(/C=N/OCc3cnc(Cl)s3)c(C(F)(F)F)nn2C)cc1,95.3%
4,Cn1nc(C(F)(F)F)c(/C=N/OCc2cnc(Cl)s2)c1Oc1cccc(Cl)c1,70.4%
5,Cn1nc(C(F)(F)F)c(/C=N/OCc2cnc(Cl)s2)c1Oc1ccc(C(C)(C)C)cc1,89.4%
6,Cn1nc(C(F)(F)F)c(/C=N/OCc2cnc(Cl)s2)c1Oc1ccc(Br)cc1,90.4%
7,Cn1nc(C(F)(F)F)c(/C=N/OCc2cnc(Cl)s2)c1Sc1ccccc1,92.2%
8,Cc1ccc(Cl)c(Oc2c(/C=N/OCc3cnc(Cl)s3)c(C(F)(F)F)nn2C)c1,83.4%
9,COc1ccc(Oc2c(/C=N/OCc3cnc(Cl)s3)c(C(F)(F)F)nn2C)cc1,92.2%

# Tested on: Alternaria solani
# Assay: Fungicidal activity against Alternaria solani assessed as growth inhibition at 50 ug/ml at 23 degC after 3 days
# Type: functional
# Conditions: not given
# In short: as §1
row,Structure (SMILES),growth inhibition (GI)
1,Cn1nc(C(F)(F)F)c(/C=N/OCc2cnc(Cl)s2)c1Oc1ccccc1Cl,inactive

# Same assay, conditions: 72 h, read-out: GI
row,Structure (SMILES),inhibition of growth at 50 µg/mL
1,Cn1nc(C(F)(F)F)c(/C=N/OCc2cnc(Cl)s2)c1Oc1ccc(Cl)cc1Cl,29.2%
2,Cc1ccc(Oc2c(/C=N/OCc3cnc(Cl)s3)c(C(F)(F)F)nn2C)cc1,34.6%
3,Cn1nc(C(F)(F)F)c(/C=N/OCc2cnc(Cl)s2)c1Oc1cccc(Cl)c1,22.9%
4,Cn1nc(C(F)(F)F)c(/C=N/OCc2cnc(Cl)s2)c1Oc1ccc(C(C)(C)C)cc1,24.8%
5,Cn1nc(C(F)(F)F)c(/C=N/OCc2cnc(Cl)s2)c1Oc1ccc(Br)cc1,12.4%
6,Cn1nc(C(F)(F)F)c(/C=N/OCc2cnc(Cl)s2)c1Sc1ccccc1,43.5%
7,Cc1ccc(Cl)c(Oc2c(/C=N/OCc3cnc(Cl)s3)c(C(F)(F)F)nn2C)c1,32.3%
8,COc1ccc(Oc2c(/C=N/OCc3cnc(Cl)s3)c(C(F)(F)F)nn2C)cc1,14.6%

# Tested on: Mycosphaerella arachidis
# Assay: Fungicidal activity against Mycosphaerella arachidis assessed as growth inhibition at 50 ug/ml at 23 degC after 3 days
# Type: functional
# Conditions: not given
# In short: as §1
row,Structure (SMILES),growth inhibition (GI)
1,Cn1nc(C(F)(F)F)c(/C=N/OCc2cnc(Cl)s2)c1Oc1ccc(C(C)(C)C)cc1,inactive

# Same assay, conditions: 72 h, read-out: GI
row,Structure (SMILES),inhibition of growth at 50 µg/mL
1,Cn1nc(C(F)(F)F)c(/C=N/OCc2cnc(Cl)s2)c1Oc1ccccc1Cl,12.6%
2,Cn1nc(C(F)(F)F)c(/C=N/OCc2cnc(Cl)s2)c1Oc1ccc(Cl)cc1Cl,42.5%
3,Cc1ccc(Oc2c(/C=N/OCc3cnc(Cl)s3)c(C(F)(F)F)nn2C)cc1,5.9%
4,Cn1nc(C(F)(F)F)c(/C=N/OCc2cnc(Cl)s2)c1Oc1cccc(Cl)c1,55.3%
5,Cn1nc(C(F)(F)F)c(/C=N/OCc2cnc(Cl)s2)c1Oc1ccc(Br)cc1,9.2%
6,Cn1nc(C(F)(F)F)c(/C=N/OCc2cnc(Cl)s2)c1Sc1ccccc1,12.7%
7,Cc1ccc(Cl)c(Oc2c(/C=N/OCc3cnc(Cl)s3)c(C(F)(F)F)nn2C)c1,10.1%
8,COc1ccc(Oc2c(/C=N/OCc3cnc(Cl)s3)c(C(F)(F)F)nn2C)cc1,22.6%

# Tested on: Cladosporium cucumerinum
# Assay: Fungicidal activity against Cladosporium cucumerinum assessed as growth inhibition at 50 ug/ml at 23 degC after 3 days
# Type: functional
# Conditions: 72 h, read-out: GI
# In short: as §1
row,Structure (SMILES),inhibition of growth at 50 µg/mL
1,Cn1nc(C(F)(F)F)c(/C=N/OCc2cnc(Cl)s2)c1Oc1ccccc1Cl,23.7%
2,Cn1nc(C(F)(F)F)c(/C=N/OCc2cnc(Cl)s2)c1Oc1ccc(Cl)cc1Cl,32.3%
3,Cc1ccc(Oc2c(/C=N/OCc3cnc(Cl)s3)c(C(F)(F)F)nn2C)cc1,15.7%
4,Cn1nc(C(F)(F)F)c(/C=N/OCc2cnc(Cl)s2)c1Oc1cccc(Cl)c1,43.1%
5,Cn1nc(C(F)(F)F)c(/C=N/OCc2cnc(Cl)s2)c1Oc1ccc(C(C)(C)C)cc1,18.1%
6,Cn1nc(C(F)(F)F)c(/C=N/OCc2cnc(Cl)s2)c1Oc1ccc(Br)cc1,17.5%
7,Cn1nc(C(F)(F)F)c(/C=N/OCc2cnc(Cl)s2)c1Sc1ccccc1,9.7%
8,Cc1ccc(Cl)c(Oc2c(/C=N/OCc3cnc(Cl)s3)c(C(F)(F)F)nn2C)c1,48.5%
9,COc1ccc(Oc2c(/C=N/OCc3cnc(Cl)s3)c(C(F)(F)F)nn2C)cc1,12.3%
